Assay results: ChEMBL document CHEMBL1123282, “Antiinflammatory activity of substituted 6-hydroxypyrimido[2,1-f]purine-2,4,8(1H,3H,9H)-triones. Atypical nonsteroidal antiinflammatory agents” (J Med Chem, 1986)
Values joined by “and” are separate entries in the source; they are usually repeats but may differ in a detail not shown here. Equal values may be shown once.

Assays:
[1] = tested on: Rattus norvegicus; experiment: Tested in vivo for antiinflammatory activity against chronic adjuvant arthritic rat by prophylactic inhibition 2 degree paw after peroral administration of 10 mg/kg of dose; format: functional; conditions: route oral
Outline: (§1)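 Prophylactic regimen, rats. Adjuvant is heat-killed Mycobacterium tuberculosis ground to a fine powder in paraffin oil (6 mg/mL); 0.1 mL is injected into the left hind paw. Oral drug is given 1 h before adjuvant challenge, then for 21 consecutive days; controls receive methyl cellulose. Left (1°) and right (2°) hind paw volumes are measured by plethysmograph.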

[2] = tested on: Rattus norvegicus; experiment: Tested in vivo for antiinflammatory activity against chronic adjuvant arthritic rat by prophylactic inhibition 1 degree paw after peroral administration of 10 mg/kg of dose; format: functional; conditions: route oral; outline: as §1
[3] = tested on: Rattus norvegicus; experiment: In vivo antiinflammatory activity against rats by RPAR(reverse passive Arthus reaction) synovitis method; format: functional; design: concentration or dose not given beside the values
Outline: (§2)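 Lewis rats, oral drug or placebo 1 h before iv BSA (2.28 mg in saline), then intraarticular rabbit anti-BSA (0.54 mg) into one knee and saline into the other, under light anesthesia. Second oral dose at 3 h; the total of both doses is the calculated dose. About 17 h after induction, subpatellar tissue with synovium is excised and weighed. Response is antibody-minus-saline knee weight, tested by analysis of variance.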

[4] = tested on: Rattus norvegicus; experiment: Compound was tested in vivo for antiinflammatory activity against chronic adjuvant arthritic rat by prophylactic inhibition 2 degree paw after peroral administration of 25 mg/kg of dose; format: functional; conditions: route oral
[5] = biological target: Cyclooxygenase (Rattus norvegicus) (UniProt P35355+Q63921); experiment: In vitro inhibitory activity against Prostaglandin G/H synthase in rat neutrophils at a dose of 50 uM
[6] = tested on: Rattus norvegicus; experiment: Compound was tested in vivo for antiinflammatory activity against chronic adjuvant arthritic rat by prophylactic inhibition 1 degree paw after peroral administration of 25 mg/kg of dose; format: functional; conditions: route oral
[7] = biological target: T1, Polyunsaturated fatty acid 5-lipoxygenase (Rattus norvegicus) (UniProt P12527); experiment: In vitro inhibitory activity against Lipoxygenase in rat neutrophils at a dose of 50 uM
T1 sequence (whole entry): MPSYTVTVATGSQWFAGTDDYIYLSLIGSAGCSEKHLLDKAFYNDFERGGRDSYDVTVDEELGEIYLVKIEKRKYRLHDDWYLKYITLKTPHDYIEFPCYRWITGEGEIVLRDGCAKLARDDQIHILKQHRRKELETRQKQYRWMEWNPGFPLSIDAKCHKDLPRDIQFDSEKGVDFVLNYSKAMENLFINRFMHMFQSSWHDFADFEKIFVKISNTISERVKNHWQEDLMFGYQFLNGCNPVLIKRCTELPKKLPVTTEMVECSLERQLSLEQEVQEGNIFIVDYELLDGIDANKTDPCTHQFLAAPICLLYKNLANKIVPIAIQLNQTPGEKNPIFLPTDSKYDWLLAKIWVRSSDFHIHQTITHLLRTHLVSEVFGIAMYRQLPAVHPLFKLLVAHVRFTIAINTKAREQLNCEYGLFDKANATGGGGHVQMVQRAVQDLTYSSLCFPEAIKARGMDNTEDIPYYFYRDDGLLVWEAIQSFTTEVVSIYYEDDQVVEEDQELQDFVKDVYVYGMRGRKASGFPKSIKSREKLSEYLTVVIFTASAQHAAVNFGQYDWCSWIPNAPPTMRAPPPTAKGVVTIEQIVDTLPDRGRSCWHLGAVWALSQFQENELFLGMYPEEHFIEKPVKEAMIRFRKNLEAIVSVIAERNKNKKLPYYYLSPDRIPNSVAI
Outline: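 Neutrophils come from the 4 h pleural exudate of male Wistar-Lewis rats given iv BSA plus intrapleural rabbit anti-BSA IgG. Cells are washed, red cells lysed with NH4Cl, and resuspended at about 5×10^6 cells/0.1 mL in Tris pH 7.4 with NaCl and 1 mM CaCl2. Cells are preincubated with compound 4 min at room temperature.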

[8] = tested on: Rattus norvegicus; experiment: Compound was tested in vivo for antiinflammatory activity against chronic adjuvant arthritic rat by prophylactic inhibition 2 degree paw after peroral administration of 36 mg/kg of dose; conditions: po
[9] = tested on: Rattus norvegicus; experiment: Tested in vivo for antiinflammatory activity against chronic adjuvant arthritic rat by prophylactic inhibition 2 degree paw after peroral administration of 9 mg/kg of dose; format: functional; conditions: route oral; outline: as §1
[10] = tested on: Rattus norvegicus; experiment: Compound was tested in vivo for antiinflammatory activity against chronic adjuvant arthritic rat by prophylactic inhibition 2 degree paw after peroral administration of 18 mg/kg of dose; conditions: po
[11] = tested on: Rattus norvegicus; experiment: Compound was tested in vivo against chronic adjuvant arthritic rat by prophylactic inhibition 2 degree paw. Relative potency with respect to (8-Benzyl-5-hydroxy-1,3-dimethyl-6-propyl-1H,8H-1,3,4b,8,9-pentaaza-fluorene-2,4,7-trione); format: functional
[12] = tested on: Rattus norvegicus; experiment: Tested in vivo for antiinflammatory activity against chronic adjuvant arthritic rat by prophylactic inhibition 1 degree paw after peroral administration of 9 mg/kg of dose; format: functional; conditions: route oral; outline: as §1
[13] = tested on: Rattus norvegicus; experiment: Compound was tested in vivo for antiinflammatory activity against chronic adjuvant arthritic rat by prophylactic inhibition 1 degree paw after peroral administration of 36 mg/kg of dose; conditions: po
[14] = tested on: Rattus norvegicus; experiment: Compound was tested in vivo for antiinflammatory activity against chronic adjuvant arthritic rat by prophylactic inhibition 2 degree paw after peroral administration of 36 mg/kg of dose; format: functional; conditions: route oral
[15] = tested on: Rattus norvegicus; experiment: Compound was tested in vivo for antiinflammatory activity against chronic adjuvant arthritic rat by prophylactic inhibition 1 degree paw after peroral administration of 36 mg/kg of dose; format: functional; conditions: route oral
[16] = species: Rattus norvegicus; experiment: Compound was tested for intestinal Ulcerogenic effect in rats, activity expressed as lesion score; format: functional
Outline: (§3)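 Normal fed rats were gavaged once daily for three consecutive days at 10–300 mg/kg and killed 24 h after the last dose. Intestines were examined for ulcers, recording incidence per group of 8 and a lesion score (±SE).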

[17] = tested on: Rattus norvegicus; experiment: Compound was tested for intestinal ulcerogenic effect in rats at a dose of 10 mg/kg; format: functional; outline: as §3
[18] = species: Rattus norvegicus; experiment: Compound was tested for gastric Ulcerogenic effect in rats, activity expressed as lesion length
[19] = species: Rattus norvegicus; experiment: Compound was tested for intestinal Ulcerogenic effect in rats, activity expressed as ulcer incidence; format: functional; outline: as §3
[20] = species: Rattus norvegicus; experiment: compound was tested for antiinflammatory activity against collagen II arthritis in rats,; format: functional
Outline: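 Arthritis induced in rats by injection of bovine articular cartilage type II collagen (dissolved in 0.01 M AcOH, dialysed against saline) mixed 1:1 with incomplete Freund's adjuvant. Paw inflammation checked weekly for 7 weeks. Inhibition = [Δpaw vol(collagen) − Δpaw vol(collagen + drug)]/[Δpaw vol(collagen) − Δpaw vol(ICFA control)] × 100. Bone damage scored by lateral-projection radiography; p ≤ 0.05 by Student's t-test.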

[21] = species: Rattus norvegicus; experiment: Delayed Type hypersensitivity (DTH) is measured by increase in ear thickness 24 hours after antigen injection into pinna; format: functional
[22] = species: Rattus norvegicus; experiment: compound was tested for antiinflammatory activity by immune response to collagen II antigen in rats, antibody titer was determined by passive hemagglutinination; format: functional, organism-based
Outline: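 Rats immunized with bovine type II collagen in incomplete Freund's adjuvant, with drug given alongside. Antibody titer to collagen II measured by passive hemagglutination; p ≤ 0.05 by Student's t-test.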

[23] = tested on: Rattus norvegicus; experiment: Compound was tested in vivo for antiinflammatory activity against rats by RPAR(reverse passive Arthus reaction) synovitis method ata dose of 50 mg/kg, po; format: functional; outline: as §2

CCCCc1c(O)n(Cc2ccc(Cl)c(Cl)c2)c2nc3c(c(=O)n(C)c(=O)n3C)n2c1=O
inhibition in vivo at 10 mg/kg [1]: 17%
inhibition in vivo at 10 mg/kg [2]: 0%
Inhibition [3]: 33%

C#CCc1c(O)n(Cc2ccc(F)cc2)c2nc3c(c(=O)n(C)c(=O)n3C)n2c1=O
inhibition in vivo at 25 mg/kg [4]: 19%
inhibition [5]: 3%
inhibition in vivo at 25 mg/kg [6]: 10%
Inhibition [3]: 24%
inhibition [7]: 8% and 5%

CCCCc1c(O)n(Cc2ccc(F)cc2)c2nc3c(c(=O)n(C)c(=O)n3C)n2c1=O
inhibition in vivo at 36 mg/kg [8]: 74%
inhibition in vivo at 9 mg/kg [9]: 59%
inhibition in vivo at 18 mg/kg [10]: 70%
Relative potency [11]: 3.8
inhibition in vivo at 9 mg/kg [12]: 28%
Inhibition [3]: 27%
inhibition in vivo at 36 mg/kg [13]: 74%

CCCc1c(O)n(CCc2ccccc2)c2nc3c(c(=O)n(C)c(=O)n3C)n2c1=O
inhibition in vivo at 10 mg/kg [1]: 38%
inhibition in vivo at 10 mg/kg [2]: 14%
Inhibition [3]: 27%

CSc1ccc(Cn2c(O)c(CC=C(C)C)c(=O)n3c4c(=O)n(C)c(=O)n(C)c4nc23)cc1
inhibition in vivo at 25 mg/kg [4]: 63%
inhibition in vivo at 25 mg/kg [6]: 0%

Cn1c(=O)c2c(nc3n(Cc4ccccc4)c(O)c(CC=C4CCCCC4)c(=O)n23)n(C)c1=O
inhibition in vivo at 36 mg/kg [14]: 39%
inhibition [5]: 0%
inhibition in vivo at 36 mg/kg [15]: 6%
Inhibition [3]: 7%
inhibition [7]: 10% and 9%

CCCCCCn1c(O)c(CCC)c(=O)n2c3c(=O)n(C)c(=O)n(C)c3nc12
inhibition in vivo at 10 mg/kg [1]: 43%
inhibition in vivo at 10 mg/kg [2]: 28%
Inhibition [3]: 37%

CCCCC1C(=O)N(Cc2ccccc2)c2nc3nccnc3n2C1=O (stereo not given)
inhibition in vivo at 10 mg/kg [1]: 8%
inhibition in vivo at 10 mg/kg [2]: 0%
Inhibition [3]: 15%

C#CCc1c(O)n(Cc2ccccc2)c2nc3c(c(=O)n(C)c(=O)n3C)n2c1=O
inhibition in vivo at 10 mg/kg [1]: 27%
inhibition in vivo at 10 mg/kg [2]: 6%
inhibition [5]: 9%
Inhibition [3]: 27%
inhibition [7]: 11% and 7%

CCCCc1c(O)n(Cc2ccc(Cl)cc2Cl)c2nc3c(c(=O)n(C)c(=O)n3C)n2c1=O
inhibition in vivo at 10 mg/kg [1]: 29%
inhibition in vivo at 10 mg/kg [2]: 0%
Inhibition [3]: 31%

CCOC(=O)c1ccc(Cn2c(O)c(CC=C(C)C)c(=O)n3c4c(=O)n(C)c(=O)n(C)c4nc23)cc1
inhibition in vivo at 25 mg/kg [4]: 10%
inhibition in vivo at 25 mg/kg [6]: 0%

CCCCc1c(O)n(Cc2ccccc2)c2nc3c(c(=O)n(C)c(=O)n3C)n2c1=O
inhibition in vivo at 36 mg/kg [8]: 79%
inhibition in vivo at 9 mg/kg [9]: 55%
inhibition in vivo at 18 mg/kg [10]: 64%
Relative potency [11]: 2.1
inhibition in vivo at 9 mg/kg [12]: 17%
Inhibition [3]: 48%
inhibition in vivo at 36 mg/kg [13]: 52%

COc1ccc2c(c1)c(CC(=O)O)c(C)n2C(=O)c1ccc(Cl)cc1 [INDOMETHACIN]
Lesion length [16]: 4.2 mm rat-1
Ulcer incidence [17]: 8 number/group
Length [18]: 5 mm rat-1
Ulcer incidence [19]: 8 number/group

AURANOFIN
Positive [20]: 43.7% and 43.8%
DTH [21]: 0.0445 mM
Antibody titer [22]: 12.9 log-2

CCCc1c(O)n(Cc2cccs2)c2nc3c(c(=O)n(C)c(=O)n3C)n2c1=O
inhibition in vivo at 10 mg/kg [1]: 9%
inhibition in vivo at 10 mg/kg [2]: 20%
Inhibition [3]: 9%

CCCCC1C(=O)N(Cc2ccccc2)c2nc3ncncc3n2C1=O (stereo not given)
inhibition in vivo at 10 mg/kg [1]: 26%
inhibition in vivo at 10 mg/kg [2]: 0%
Inhibition [3]: 21%

CCCc1c(O)n(C(C)c2ccccc2)c2nc3c(c(=O)n(C)c(=O)n3C)n2c1=O (stereo not given)
inhibition in vivo at 50 mg/kg [23]: 0%

CCCCc1c(O)n(-c2ccc(F)cc2)c2nc3c(c(=O)n(C)c(=O)n3C)n2c1=O
inhibition in vivo at 10 mg/kg [1]: 35%
inhibition in vivo at 10 mg/kg [2]: 29%
Inhibition [3]: 26%

CC(C)=CCc1c(O)n(Cc2ccc([S+](C)[O-])cc2)c2nc3c(c(=O)n(C)c(=O)n3C)n2c1=O (stereo not given)
inhibition in vivo at 25 mg/kg [4]: 47%
inhibition in vivo at 25 mg/kg [6]: 13%

COc1ccc(Cn2c(O)c(CC=C(C)C)c(=O)n3c4c(=O)n(C)c(=O)n(C)c4nc23)cc1
inhibition [5]: 73%
Inhibition [3]: 10%
inhibition [7]: 0% and 15%

Cc1c(O)n(Cc2cccc(F)c2)c2nc3c(c(=O)n(C)c(=O)n3C)n2c1=O
inhibition in vivo at 50 mg/kg [23]: 0%

CCCCc1c(O)n(CC2CCCCC2)c2nc3c(c(=O)n(C)c(=O)n3C)n2c1=O
inhibition in vivo at 10 mg/kg [1]: 34%
inhibition in vivo at 10 mg/kg [2]: 11%
Inhibition [3]: 25%

Cc1c(O)n(Cc2ccccc2F)c2nc3c(c(=O)n(C)c(=O)n3C)n2c1=O
inhibition in vivo at 50 mg/kg [23]: 0%

CCCCn1c(=O)c2c(nc3n(CCc4ccccc4)c(O)c(CCC)c(=O)n23)n(CCCC)c1=O
Inhibition [3]: 0%

Cn1c(=O)c2c(nc3n(Cc4ccccc4)c(O)c(C4C=CCCC4)c(=O)n23)n(C)c1=O (stereo not given)
inhibition in vivo at 10 mg/kg [1]: 2%
inhibition in vivo at 10 mg/kg [2]: 8%
inhibition [5]: 17%
Inhibition [3]: 25%
inhibition [7]: 25% and 38%

COC(=O)Cc1c(O)n(Cc2ccccc2)c2nc3c(c(=O)n(C)c(=O)n3C)n2c1=O
Inhibition [3]: 14%

CCOCCc1c(O)n(Cc2ccccc2)c2nc3c(c(=O)n(C)c(=O)n3C)n2c1=O
Inhibition [3]: 8%

Cc1c(O)n(Cc2ccc(Cl)cc2)c2nc3c(c(=O)n(C)c(=O)n3C)n2c1=O
Inhibition [3]: 28%

C/C=C/Cc1c(O)n(Cc2ccccc2)c2nc3c(c(=O)n(C)c(=O)n3C)n2c1=O
inhibition in vivo at 10 mg/kg [1]: 24%
inhibition in vivo at 10 mg/kg [2]: 17%
inhibition [5]: 49%
Inhibition [3]: 12%
inhibition [7]: 26% and 29%

CCCc1c(O)n(Cc2ccccn2)c2nc3c(c(=O)n(C)c(=O)n3C)n2c1=O
Inhibition [3]: 17%
